Source: PubChem BioAssay (The Scripps Research Institute Molecular Screening Center)
ROCK2 inh: inhibitors of human ROCK2 kinase, primary screen, biochemical, high-throughput, luminescence | Rho-associated protein kinase 2 (Homo sapiens), O75116 | purified ROCK2, Kinase-Glo ATP depletion luminescence | inhibition, % at 6 µM | 60,000 tested, 0.35% active | AID 604, 2007;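 active = inhibition above the screen-wide mean inhibition plus 3 SD, cut at about 18% in these data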;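 also: plate controls were DMSO wells for no effect and Y-27632 control wells after no-enzyme background subtraction for full effect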
S1P3 agonist: human S1P3 receptor agonists, primary screen, cell-based, primary and confirmation, NFAT-BLA reporter; activation, % at 4.5 µM; S1P3 NFAT-BLA reporter cells, agonism, FRET ratio; relative to 1 µM S1P, basal subtracted; 60,000 tested, 0.1% active; Sphingosine 1-phosphate receptor 3 (Homo sapiens), Q99500;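 active = activation above the screen-wide mean plus 3 SD, cut at about 4.5% in these data, passing the limit was not always enough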
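Assay system: CHO cells stably expressing human S1P3, Gα16 and NFAT-β-lactamase reporter. Timing: overnight plating, 4 h compound 37 °C, 2 h substrate RT. Signal: β-lactamase FRET emission ratio 460/535 nm. Measure: percent activation versus median 1 µM S1P response, basal-subtracted, per plate. Repeats: primary screen single test, confirmation screen in triplicate.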
JNK3 inh: JNK3 kinase activity inhibitors, primary screen, biochemical, human, purified enzyme; Mitogen-activated protein kinase 10 (Homo sapiens), P53779; HTS; inhibition, % at 8 µM; 60,000 tested, 0.61% active; AID 746, 2007; in the data active = inhibition above about 17%;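 also: 0% = DMSO and 100% = reference inhibitor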
Target sequence (P53779 whole entry, looked up): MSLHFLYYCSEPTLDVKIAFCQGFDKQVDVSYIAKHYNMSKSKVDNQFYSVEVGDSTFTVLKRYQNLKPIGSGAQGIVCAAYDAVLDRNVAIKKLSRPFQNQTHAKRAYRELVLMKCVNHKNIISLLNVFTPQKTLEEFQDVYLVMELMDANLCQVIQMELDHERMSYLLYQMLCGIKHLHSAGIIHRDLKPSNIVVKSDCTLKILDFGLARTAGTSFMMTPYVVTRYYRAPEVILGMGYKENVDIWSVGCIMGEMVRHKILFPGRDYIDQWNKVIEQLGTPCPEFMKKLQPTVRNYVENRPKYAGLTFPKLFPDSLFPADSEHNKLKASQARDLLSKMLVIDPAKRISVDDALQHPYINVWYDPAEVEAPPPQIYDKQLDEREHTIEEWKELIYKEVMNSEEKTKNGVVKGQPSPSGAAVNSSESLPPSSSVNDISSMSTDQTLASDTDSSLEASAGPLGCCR
S1P1 ag-PAM: S1P1 agonists and agonism potentiators, primary screen, cell-based, primary and confirmation screens, CRE-bla reporter; S1P1 CRE-bla cells, forskolin, beta-lactamase FRET, potentiator mode; S1P1 agonist co-added at EC20, 2 nM; 100% = saturating reference agonist, 0% = basal; AID 449, 2006; activation, % at 9.5 µM; 56,000 tested, 0.57% active;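 active = activation above a cutoff set at the mean activation of all tested compounds plus 3 SD, cut at about 54% in these data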;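 also: forskolin at 4 µM as EC80 and the EC20 agonist is SEW2871; 100% = SEW2871 at its EC100 plus forskolin at EC80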
MMP13 inh: human MMP13 inhibitors, primary screen, biochemical, FRET peptide cleavage | Collagenase 3 (Homo sapiens), P45452 | MMP-13 fTHP FRET cleavage, Mca fluorescence | inhibition, % at 4 µM | 65,000 tested, 0.07% active | AID 570, 2006;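 active = inhibition above the mean of compound-free control plate wells plus 3 SD, cut at about 14% in these data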;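 also: 0% = DMSO wells and 100% = wells with reference MMP-13 inhibitor after basal subtraction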
PKA inh: inhibitors of human PKA kinase activity, primary screen, biochemical, ATP-depletion luminescence, Kemptide substrate; inhibition, % at 6 µM; PKA Kemptide phosphorylation, Kinase-Glo ATP luminescence; 65,000 tested, 0.1% active;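 active = inhibition above the screen-wide mean inhibition plus 3 SD, cut at about 21% in these data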
An asterisk follows results filed as active; · = no result shown. The list is not random: actives were taken first. Their share in the collection is about 1.2%.

SMILES	ROCK2 inh	S1P3 agonist	JNK3 inh	S1P1 ag-PAM	MMP13 inh	PKA inh
N#CC1=C(SCC(=O)c2ccccc2)NC2=C(C(=O)CCC2)C1c1ccco1 (configuration not stated)	-10.1	-2.6	57.5*	6.2	5.3	-11.7
Cc1nnc(NC(=O)c2cc3n(n2)C(C(F)(F)F)CC(C2CC2)N3)s1 (configuration not stated)	-3.5	-0.4	-3.0	35.2	1.2	-0.3
O=C(CNC(=O)c1ccc(Br)o1)Nc1cccc(-c2cnc3ccccc3n2)c1	9.3	-0.7	19.7*	·	3.0	8.1
c1coc(CNc2ncnc3sc4c(c23)CCCCC4)c1	18.5*	-0.6	10.5	-13.8	-5.9	9.0
Cc1ccc(-c2nc(CSCC(=O)N3CCN(c4ccccn4)CC3)c(C)o2)cc1	-6.4	-1.3	-2.5	110.0	-3.8	7.2
Nc1c(C(=O)NCc2ccco2)sc2nc3c(cc12)C(=O)CCC3	4.8	-1.2	3.2	-28.9	4.8	9.2
O=C(Nc1cccc(-c2cnc3ccccc3n2)c1)c1ccco1	7.6	-0.4	9.8	-38.1	2.1	1.3
Fc1ccccc1N1CCN(c2ncnc3[nH]ncc23)CC1	13.7	0.0	4.2	27.1	-3.9	28.4*
CC1CCC2(CC1)NC(=O)c1ccccc1O2 (configuration not stated)	2.4	1.8	-5.0	-20.5	-5.0	3.4
c1ccc(OCCCc2nc(-c3ccncc3)no2)cc1	18.3*	0.1	-1.1	·	1.0	12.4
O=C(CCc1nc(-c2ccccc2F)no1)Nc1ccc(Oc2ccccc2)cc1	-0.2	-0.6	2.4	127.5*	4.2	-2.6
CSCCC(Nc1ncnc2ccc(Br)cc12)C(=O)O (configuration not stated)	-4.8	-1.1	19.5*	8.7	-8.6	-1.1
O=c1nc(C(F)(F)F)nc2ccccn12	-1.9	-1.5	-1.5	·	6.4	-2.1
Cc1nc(NCc2ccco2)c2c3c(sc2n1)CCC3	8.2	-1.9	6.0	-21.4	-4.5	8.1
COc1ccc(-c2c3c([nH]c(=S)c2C#N)CCC3)cc1	1.3	-2.0	46.0*	12.4	-7.2	1.1
O=C(CSc1ncnc2c1oc1ccccc12)N1CCCc2ccccc21	0.9	0.4	3.2	64.9*	-1.3	2.3
CCOc1ccc2nc(N3CCOCC3)nc(C)c2c1	8.3	0.7	3.1	·	-106.2	9.8
O=C(CC1CCS(=O)(=O)C1)Nc1ccc[nH]c1=O (configuration not stated)	5.9	-0.9	2.7	-11.3	13.8	6.5
CN(CC(=O)N1CCc2ccccc21)S(=O)(=O)c1ccc(Br)s1	·	·	·	·	2.9	-1.1
c1ccc2c(c1)nc(N1CCOCC1)c1c3ccccc3[nH]c21	-2.0	-0.7	58.7*	-13.2	-232.9	5.1
O=c1cc(O)nc(SC23CC4CC(CC(C4)C2)C3)[nH]1	-1.2	0.0	2.9	-3.5	4.2	-0.6
CN(c1ccc(O)cc1)c1nc(-c2ccccc2)cs1	·	·	·	·	19.6*	13.4
COc1ccc(CNC(=O)c2cc3c(C)nc4ccccc4c3o2)c(OC)c1	3.2	-1.5	-4.1	94.0*	2.1	4.6
O=C(Nc1nc2c(s1)CCCC2)c1cc2n(n1)C(C(F)(F)F)CC(C1CC1)N2 (configuration not stated)	6.4	-0.3	-2.0	106.8*	7.9	7.5
COc1ccccc1CN(Cc1ccco1)S(=O)(=O)c1ccc(-n2cnnn2)c(OC)c1	1.6	-1.3	4.8	15.7	-0.2	4.5
SMILES	ROCK2 inh	S1P3 agonist	JNK3 inh	S1P1 ag-PAM	MMP13 inh	PKA inh
CCC(=O)N1CCc2cc(S(=O)(=O)Nc3ccc4c(c3)OCCO4)ccc21	·	·	·	·	0.2	6.5
O=C1CCCc2nn(-c3ccccc3)c(-c3ccncc3)c21	1.5	-0.8	30.1*	7.3	-9.0	6.0
Cc1cccc(-c2nc(CSCC(=O)N3CCN(Cc4ccc5c(c4)OCO5)CC3)c(C)o2)c1	5.5	-0.4	-9.6	57.9*	-32.9	3.9
N#CCSc1nc2scc(-c3cccs3)c2c(=O)n1CCc1ccccc1	1.7	-0.4	5.2	-6.7	2.8	14.1
O=C(Nc1ccncc1)Nc1ccc(F)cc1F	22.7*	-0.3	0.2	-32.5	4.6	2.9
CCOC(=O)C(C)Oc1ccc(=O)n(-c2ccccc2)n1 (configuration not stated)	0.5	-0.6	-10.9	-4.1	-0.4	-1.4
CCOC(=O)CC(=O)CSc1ncnc2c1oc1ccccc12	5.5	-0.3	42.0*	-10.4	-3.0	4.3
Cc1cc(SCCC(=O)O)nc2ccccc12	8.3	-0.9	6.9	-6.7	-0.1	5.4
Nc1nonc1C(=O)NCCNC(=O)c1cccs1	3.5	-0.6	0.1	-17.9	1.3	-1.1
CCCn1c2c(c(O)c(C(=O)Nc3ccccc3)c1=O)CCCC2	-1.3	-1.0	-4.5	-4.5	2.8	-3.9
COc1cc(C(=O)NCc2cn3cccc(C)c3n2)cc(OC)c1OC	1.3	-0.5	-2.1	2.3	4.1	-4.5
Cc1cc(C(=O)CSc2nnnn2-c2ccc(O)cc2)c(C)n1Cc1ccc2c(c1)OCO2	9.7	0.4	-0.5	61.3*	-4.1	7.5
c1ccc(Nc2ccccc2Nc2ccccn2)nc1	4.2	-1.3	42.6*	-3.9	2.2	9.1
C=CS(=O)(=O)c1ccc(Oc2ccc(S(=O)(=O)C=C)cc2)cc1	5.0	-0.6	8.3	124.5*	-3.3	8.4
O=C(Nc1c(F)cc(F)cc1Br)c1cc(-c2ccc(O)cc2)on1	3.0	0.5	4.9	98.8*	-3.7	7.2
COc1ccc(CNC(=O)c2cnn3c(C(F)F)cc(C)nc23)cc1OC	3.0	0.1	24.3*	-25.6	4.2	1.4
CCSc1nnc([C@H](C)NC(=O)OC(C)(C)C)o1	-1.3	-0.8	-8.4	10.8	5.8	-1.0
c1nc(NCC2CCCO2)c2[nH]cnc2n1 (configuration not stated)	·	·	·	·	5.1	15.7
O=C(Nc1ccccc1)N(O)c1ccc(Cl)cc1	7.5	-1.3	-0.9	-16.5	-0.3	6.3
Brc1ccc2[nH]ncc2c1	29.8*	0.1	6.9	-11.4	2.4	11.6
